A selection: hits, their analogues and other compounds. The true share with any hit is near 3.8%.
hERG protect – shields human hERG channel from block by proarrhythmic agents; CHO-hERG, FluxOR thallium flux, dofetilide IC70 present; 310,000 compounds, 0.51% hits; activation (rescue from dofetilide block), less the hit threshold, % at 10 µM;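 active means activation above the mean of controls blocked by dofetilide plus 5 SD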;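 further: thallium influx through hERG after potassium depolarization seen as dye fluorescence rise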
Target sequence (Q12809 whole entry, looked up): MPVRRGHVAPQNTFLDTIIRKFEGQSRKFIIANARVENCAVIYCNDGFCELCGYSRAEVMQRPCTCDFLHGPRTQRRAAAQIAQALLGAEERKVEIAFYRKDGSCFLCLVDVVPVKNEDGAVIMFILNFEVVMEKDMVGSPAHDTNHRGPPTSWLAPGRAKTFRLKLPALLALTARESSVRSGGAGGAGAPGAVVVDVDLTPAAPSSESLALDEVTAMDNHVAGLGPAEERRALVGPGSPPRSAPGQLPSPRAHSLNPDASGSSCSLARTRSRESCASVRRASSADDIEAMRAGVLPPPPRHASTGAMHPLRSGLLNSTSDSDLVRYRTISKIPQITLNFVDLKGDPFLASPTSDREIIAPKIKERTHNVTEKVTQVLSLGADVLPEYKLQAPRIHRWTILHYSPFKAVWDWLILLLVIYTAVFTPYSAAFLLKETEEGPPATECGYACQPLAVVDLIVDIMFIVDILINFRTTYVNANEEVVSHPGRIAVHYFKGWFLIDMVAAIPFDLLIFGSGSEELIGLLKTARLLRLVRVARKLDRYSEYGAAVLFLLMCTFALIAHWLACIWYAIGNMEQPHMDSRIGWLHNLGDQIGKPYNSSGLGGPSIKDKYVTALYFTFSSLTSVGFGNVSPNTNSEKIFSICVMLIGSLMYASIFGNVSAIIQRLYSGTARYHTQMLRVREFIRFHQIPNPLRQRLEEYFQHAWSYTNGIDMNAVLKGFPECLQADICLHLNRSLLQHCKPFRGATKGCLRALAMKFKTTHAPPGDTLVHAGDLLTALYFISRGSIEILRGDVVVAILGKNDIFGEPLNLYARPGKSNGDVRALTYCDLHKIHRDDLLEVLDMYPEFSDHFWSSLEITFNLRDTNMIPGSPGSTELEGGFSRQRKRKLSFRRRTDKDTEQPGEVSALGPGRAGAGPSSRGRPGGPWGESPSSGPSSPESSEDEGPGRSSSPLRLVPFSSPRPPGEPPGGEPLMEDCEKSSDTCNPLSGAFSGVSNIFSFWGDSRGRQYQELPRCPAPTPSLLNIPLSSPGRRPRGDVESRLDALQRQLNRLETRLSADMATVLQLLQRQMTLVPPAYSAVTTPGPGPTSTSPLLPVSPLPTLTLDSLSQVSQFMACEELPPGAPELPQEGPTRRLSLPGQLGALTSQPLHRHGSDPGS
KCNQ1 act – human KCNQ1 channel potentiation or activation; CHO-K1 KCNQ1, thallium flux FluxOR fluorescence; stronger effect = higher value; B-score at 10 µM; 310,000 compounds, 0.35% hits;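 active means fluorescence ratio B-score, a plate-corrected score, at least three library SD, with initial intensity B-score within 5 SD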
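Assay system: CHO-K1 cells stably expressing KCNQ1; Medium: assay buffer with matched DMSO; Also added: K+/Tl+ depolarizing stimulus; Dosing: single dose; Timing: dye 90 min, compound 20 min, room temperature; Measured by: kinetic FluxOR thallium fluorescence, 10-s 1-Hz baseline, 110-s post-stimulus read; Read-out: peak-minus-minimum fluorescence over initial fluorescence, negative-control normalized, B-scored.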
KCNK3 block – human KCNK3 channel inhibition, primary screen; O14649; CHO-KCNK3 thallium flux, FluxOR fluorescence; stronger effect = lower value; B-score at 10 µM; 340,000 compounds, 0.84% hits; AID 602410;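 active means B-score under library mean minus 4 SD, starting fluorescence ratio at most library mean plus 5 SD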;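 further: more negative B-score means stronger inhibition of thallium flux through KCNK3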
KCNQ1 block – inhibitors of human KCNQ1 potassium channel; P51787; CHO-K1 KCNQ1, FluxOR thallium flux fluorescence; stronger effect = higher value; B-score at 10 µM; 310,000 compounds, 1.3% hits;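 active means compounds whose thallium flux B-score, printed positive for inhibition, exceeds three library SD while starting fluorescence stays within three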;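 further: channel opened by potassium depolarization with thallium stimulus after 20 min compound exposure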
KCNK9 inh – inhibitors of human KCNK9 two-pore domain potassium channel; AID 488922; HEK293 KCNK9, FluxOR thallium flux fluorescence; stronger effect = lower value; 310,000 compounds, 1.2% hits; Q9NPC2; B-score at 10 µM;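 active means ratio B-score over 3 SD below the library mean, with starting fluorescence within 5 SD of its mean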;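 further: negative B-score means less thallium flux so channel inhibition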
Kir21 inh – inhibitors of mouse Kir2.1 inward-rectifier potassium channel. HEK293-Kir2.1, FluxOR thallium flux fluorescence; stronger effect = lower value. P35561. B-score at 10 µM. AID 1672. 310,000 compounds, 0.85% hits;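 active means fluorescence ratio B-score at or below minus 3 SD of library scores, with starting-brightness B-score within 2 SD, cut at about -4.2 in these data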;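 further: channel flux triggered by added potassium and thallium sulfate stimulus; B-score of peak minus minimum fluorescence over baseline after thallium stimulus; more negative B-score means stronger Kir2.1 block with less thallium influx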
KCNK9 inh conf – confirmation of human KCNK9 potassium channel inhibitors; inhibition, % at 10 µM; HEK293 KCNK9 cells, FluxOR thallium flux fluorescence; shares compounds with KCNK9 inh; 4,900 compounds, 43% hits;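 active means thallium signal inhibited by more than 5 SD of the compound-free buffer control wells, on both duplicate plates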;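 further: 0% = assay buffer control wells without compound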
Kir21 sel – selectivity of KCNK9 modulators against mouse Kir2.1; shares compounds with KCNK9 inh; Kir2.1 cells, FluxOR thallium flux fluorescence; inhibition, % at 10 µM; 4,900 compounds, 4% hits; AID 492993;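 active means thallium signal drop more than 5 SD beyond the mean of the no-compound control wells, seen in both duplicate plates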;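 further: signal is fluorescence rise after thallium addition divided by baseline fluorescence; plate controls were assay buffer only for no effect and full block by chlorpromazine control for full effect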
KCNK9 uninduced – non-induced cell nonspecific activity of KCNK9 modulators. shares compounds with KCNK9 inh. inhibition, % at 10 µM. non-induced KCNK9-HEK293, FluxOR thallium flux. 4,900 compounds, 40% hits;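 active means thallium signal drop beyond 5 SD of the untreated control mean, on both duplicate plates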;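 further: plate controls were buffer only IC0 wells for no effect and SID17386958 at its maximal inhibitory level for full effect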
Starred values were filed as active, the others as inactive; i = inactive; x = no result shown.

SMILES	hERG protect	KCNQ1 act	KCNK3 block	KCNQ1 block	KCNK9 inh	Kir21 inh	KCNK9 inh conf	Kir21 sel	KCNK9 uninduced
CN(C)CCCN(C(=O)c1ccc2c(c1)CCCC2)c1nc2ccc(F)cc2s1	-21	i	i	i	i	-3.7	x	x	x
Cc1cccc(OCCOC(=O)C2CCN(S(=O)(=O)c3ccc(C)c(C)c3)CC2)c1	-17	i	i	i	i	-0.48	i	i	i
CCOC(=O)C1(C(=O)OCC)NC(=O)CC1CC(C)C (centres undefined)	x	x	i	x	x	x	x	x	x
COC(=O)c1cc(=O)n(CCc2ccccc2)c(=Nc2ccc(F)cc2)s1	-15	i	i	8*	-10*	-1.1	35%*	i	34%*
Cc1ccccc1NC(=O)CN1CCN(C(=O)c2ccco2)CC1	-6	i	i	i	i	0.61	x	x	x
COc1ccc(C(=O)NC(=S)Nc2ccc(CN3CCOCC3)cc2)cc1Cl	-14	i	i	i	i	0.94	i	i	i
CN(C)S(=O)(=O)Oc1ccsc1C(=O)Nc1ccc(Cl)cc1	-8	i	-11*	i	-11*	-0.36	33%*	i	40%*
CCOc1ccc(N2CC(C(=O)Nc3ccccc3C(=O)N3CCOCC3)CC2=O)cc1 (centres undefined)	-7	i	i	i	i	1.6	x	x	x
Cc1cc(C(=O)N2CCCC(N3CCN(c4cccc(C(F)(F)F)c4)CC3)C2)nn1C (centres undefined)	-7	i	i	i	i	0.07	i	i	i
O=C(NC12CC3CC(CC(C3)C1)C2)N1CCN(C(=O)c2ccco2)CC1	-6	i	i	i	i	0.45	x	x	x
Cc1ccc(C)c(N2CCN(C(=O)c3cc(S(=O)(=O)N4CCOCC4)ccc3F)CC2)c1	-1	i	i	i	i	0.02	i	i	i
COc1ccc(-c2csc(Nc3cc(C)ccn3)n2)cc1OC	-2	i	i	i	i	-0.16	x	x	x
Cc1cc(C)c(C#N)c(SCC(=O)c2cc(C)n(CCc3ccccc3)c2C)n1	-10	i	i	i	-8.2*	-0.42	32%*	i	34%*
Cc1nnc(SCC(=O)Nc2ncc(S(=O)(=O)c3ccc([N+](=O)[O-])cc3)s2)s1	-5	i	i	i	i	0.39	x	x	x
COc1cccc(CN(C)C(=O)Cc2c[nH]c3ccccc23)c1OC	-7	i	i	i	i	-0.65	x	x	x
CC(=O)Nc1ccc(Nc2c([N+](=O)[O-])c(=O)n(-c3ccccc3)c3ccccc23)cc1	-9	i	i	i	i	0.63	x	x	x
CCC(C)NC(=O)c1ccccc1NC(=O)c1ccc(CSc2ccc(C)cc2)cc1 (centres undefined)	-13	i	i	i	i	-0.8	i	i	i
COc1ccc(NS(=O)(=O)c2ccc(C(=O)N3CCCCCC3)cc2)cc1	x	x	i	x	x	x	x	x	x
CC(=O)Nc1cccc(NC(=O)c2c(-c3c(Cl)cccc3Cl)noc2C)c1	-5	i	i	i	i	2.2	x	x	x
Cc1ccc(NC(=O)CSc2nc3ccccc3nc2N2CCCC2)cc1	-7	i	i	i	i	-0.51	i	i	i
CC(C)(O)c1[nH]c2ccc(C#N)cc2c1C(C)(C)O	-5	i	x	i	i	0.49	x	x	x
COc1ccc(-c2ccc3c(c2)C2CC3CCN2S(=O)(=O)c2ccccc2C)cc1 (centres undefined)	x	x	i	x	x	x	x	x	x
COc1ccccc1C(c1nnnn1C(C)(C)C)N1CCN(C(=O)c2ccco2)CC1 (centres undefined)	-3	i	i	i	-14*	0.01	54%*	i	46%*

Source: PubChem (Johns Hopkins Ion Channel Center)
